Assays:
[1] = biological target: T1, Replicase polyprotein 1ab (Severe acute respiratory syndrome coronavirus, UniProt P0C6X7); assay: Inhibition of ATPase activity of SCV helicase assessed as phosphate release by colorimetric assay
Summary of the method: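 Purified SCV NTPase/helicase (400 nM in 50 mM Tris/HCl pH 6.6) preincubated with compounds for 5 min at rt. Stopped with malachite green/molybdate reagent in 1 M HCl. A620 read after 5 min, with phosphate from a standard curve.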

[2] = biological target: T1, Replicase polyprotein 1ab; assay: Inhibition of SCV helicase assessed as duplex-DNA unwinding by FRET based assay
Summary of the method: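 Substrate was 25-bp dsDNA with a 20-dT 5′-overhang. SCV helicase (150 nM in 20 mM HEPES pH 7.4) preincubated with compounds for 5 min at rt. Started with 5X reaction solution (5 mM MgCl2, 45 mM ATP, 25 mM DTT, 100 nM dsDNA substrate as 5X concentrations), then 2 min at 37 °C. Stopped with EDTA plus unmodified trap oligomer, with FRET read-out.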

Structure (SMILES)	IC50 [1] [µM]	IC50 [2] [µM]
O=C(O)C(=O)CC(=O)c1cccc(OCc2ccccc2)c1	> 50	> 50
O=C(O)C(=O)CC(=O)c1ccccc1OCc1ccccc1	> 50	> 50
O=C(O)C(=O)CC(=O)c1ccc(OCc2ccc(Cl)cc2)cc1 [4-(4-(4-chlorobenzyloxy)phenyl)-2-hydroxy-4-oxobut-2-enoic acid]	> 50	> 50
